Holding throughout (type): functional
The subject of assay [1] is Rattus norvegicus. Briefly: Antiinflammatory activity in carrageenan-induced Wistar rat paw edema model assessed as paw volume at 100 mg/kg, po administered 30 mins prior to carrageenan challenge measured at 1 hr by plethysmographic analysis (reference value: 0.90 +/- 0.05 ml). Background: The carrageenan paw model is a standard test of acute inflammation.
The test system of assay [2] is Rattus norvegicus. Briefly: Antiinflammatory activity in carrageenan-induced Wistar rat paw edema model assessed as paw volume at 100 mg/kg, po administered 30 mins prior to carrageenan challenge measured at 2 hrs by plethysmographic analysis (reference value: 1.07 +/- 0.08 ml).
The subject of assay [3] is Mus musculus. Briefly: Analgesic activity in Swiss albino mouse assessed as inhibition of acetic acid-induced writhing at 50 mg/kg, po administered 30 mins followed by acetic acid challenge measured for 20 mins relative to control. Put shortly:
(§1)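 Mice were fasted 18 h with water ad libitum and split into 6 groups. Test agents were dosed orally at 50 mg/kg, with diclofenac 50 mg/kg as standard. After 30 min, 1.0% v/v acetic acid was given ip at 1 mL/100 g. Writhes were counted over 20 min. % inhibition = (mean control writhes − mean test writhes)/mean control writhes × 100. Results are mean ± S.E.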
For orientation: Writhing tests count abdominal constrictions after an irritant is injected.

The subject of assay [4] is Rattus norvegicus. Description: Antiinflammatory activity in carrageenan-induced Wistar rat paw edema model assessed as paw volume at 100 mg/kg, po administered 30 mins prior to carrageenan challenge measured at 4 hrs by plethysmographic analysis (reference value: 1.2 +/- 0.05 ml).
Assay [5] deals with Rattus norvegicus. Description: Antiinflammatory activity in carrageenan-induced Wistar rat paw edema model assessed as paw volume at 100 mg/kg, po administered 30 mins prior to carrageenan challenge measured at 6 hrs by plethysmographic analysis (reference value: 0.96 +/- 0.03 ml).
In assay [6] the test system is Mus musculus. Description: Analgesic activity in Swiss albino mouse assessed as inhibition of acetic acid-induced writhing at 50 mg/kg administered 30 mins followed by acetic acid challenge measured for 20 mins relative to control. In outline:
as §1

As a reminder, the inhibition in vivo is the drop in the measured response relative to a control, in per cent. As for `Cc1noc(/C=C/c2ccccc2)c1N1CC2=C(C(=O)c3ccccc3C2=O)C12C(=O)Nc1ccccc12` (stereo unspecified), the Activity with Rattus norvegicus [1] was found to be 0.75 mL; in the assay with Rattus norvegicus [2], 0.84 mL; in the assay with Rattus norvegicus [4], 0.75 mL; with Rattus norvegicus [5], 0.6 mL. In the assay on Mus musculus [3], the inhibition in vivo at 50 mg/kg was found to be 22.4%.

On to `Cc1ccc(/C=C/c2onc(C)c2N2CC3=C(C(=O)c4ccccc4C3=O)C23C(=O)Nc2ccccc23)cc1` (stereo unspecified), for which the Activity was 0.7 mL in the assay on Rattus norvegicus [1], 0.8 mL with Rattus norvegicus [2], 0.69 mL in the assay on Rattus norvegicus [4] and 0.54 mL in the assay with Rattus norvegicus [5]. The inhibition in vivo at 50 mg/kg in the assay with Mus musculus [3] was found to be 26.3%.

As to `COc1ccc(/C=C/c2onc(C)c2N2CC3=C(C(=O)c4ccccc4C3=O)C23C(=O)Nc2ccccc23)cc1` (stereo unspecified), the Activity with Rattus norvegicus [1] was 0.8 mL; with Rattus norvegicus [2], 0.91 mL; in the assay with Rattus norvegicus [4] it was 0.65 mL; in the assay on Rattus norvegicus [5], 0.6 mL. In addition, in the assay on Mus musculus [3], the inhibition in vivo at 50 mg/kg was 19.6%.

Consider `Cc1noc(/C=C/c2ccc(Cl)cc2)c1N1CC2=C(C(=O)c3ccccc3C2=O)C12C(=O)Nc1ccccc12` (stereo unspecified), for which the Activity in the assay with Rattus norvegicus [1] came to 0.54 mL; in the assay on Rattus norvegicus [2], 0.69 mL; in the assay with Rattus norvegicus [4], 0.65 mL; with Rattus norvegicus [5], 0.41 mL. Further, the inhibition in vivo at 50 mg/kg with Mus musculus [3] came out at 50.4%.

For `Cc1noc(/C=C/c2ccc(Cl)cc2Cl)c1N1CC2=C(C(=O)c3ccccc3C2=O)C12C(=O)Nc1ccccc12` (stereo unspecified), the Activity with Rattus norvegicus [1] worked out at 0.57 mL; with Rattus norvegicus [2], 0.71 mL; with Rattus norvegicus [4] it was 0.54 mL; in the assay on Rattus norvegicus [5], 0.32 mL. The inhibition in vivo at 50 mg/kg with Mus musculus [3] worked out at 44.8%.

As for `Cc1noc(/C=C/c2c(Cl)cccc2Cl)c1N1CC2=C(C(=O)c3ccccc3C2=O)C12C(=O)Nc1ccccc12` (stereo unspecified), the Activity in the assay on Rattus norvegicus [1] was determined as 0.54 mL; with Rattus norvegicus [2], 0.7 mL; in the assay on Rattus norvegicus [4], 0.67 mL; in the assay with Rattus norvegicus [5], 0.4 mL. Also, in the assay on Mus musculus [3], the inhibition in vivo at 50 mg/kg was 48.3%.

With `Cc1noc(/C=C/c2ccccc2O)c1N1CC2=C(C(=O)c3ccccc3C2=O)C12C(=O)Nc1ccccc12` (stereo unspecified), the Activity in the assay on Rattus norvegicus [1] was found to be 0.78 mL; with Rattus norvegicus [2], 0.81 mL; with Rattus norvegicus [4] it was 0.8 mL; with Rattus norvegicus [5] it was 0.52 mL. In addition, the inhibition in vivo at 50 mg/kg with Mus musculus [3] was determined as 20.4%.

For the molecule `Cc1noc(/C=C/c2ccccc2)c1N1CC2=C(C(=O)c3ccccc3C2=O)C12C(=O)Nc1ccc(Cl)cc12` (stereo unspecified), the Activity was found to be 0.82 mL in the assay with Rattus norvegicus [1], 0.83 mL in the assay on Rattus norvegicus [2], 0.82 mL in the assay with Rattus norvegicus [4] and 0.63 mL in the assay on Rattus norvegicus [5]. The inhibition in vivo at 50 mg/kg in the assay on Mus musculus [3] turned out to be 16.5%.

Regarding `COc1ccc2c(c1)C1(C(=O)N2)C2=C(CN1c1c(C)noc1/C=C/c1ccccc1)C(=O)c1ccccc1C2=O` (stereo unspecified), the Activity with Rattus norvegicus [1] was determined as 0.73 mL; with Rattus norvegicus [2], 0.91 mL; in the assay with Rattus norvegicus [4], 0.81 mL; in the assay on Rattus norvegicus [5], 0.6 mL. In addition, in the assay with Mus musculus [3], the inhibition in vivo at 50 mg/kg turned out to be 18.4%.

On to `Cc1ccc2c(c1)C1(C(=O)N2)C2=C(CN1c1c(C)noc1/C=C/c1ccccc1)C(=O)c1ccccc1C2=O` (stereo unspecified), for which the Activity with Rattus norvegicus [1] stood at 0.77 mL; in the assay with Rattus norvegicus [2], 0.89 mL; in the assay on Rattus norvegicus [4] it was 0.83 mL; in the assay with Rattus norvegicus [5], 0.55 mL. Moreover, the inhibition in vivo at 50 mg/kg with Mus musculus [3] worked out at 19.5%.

For `O=C(O)Cc1ccccc1Nc1c(Cl)cccc1Cl` [DICLOFENAC], the inhibition in vivo at 50 mg/kg in the assay on Mus musculus [6] stood at 53.6%.

The record behind these values is ChEMBL document CHEMBL2396518, “A facile synthesis, anti-inflammatory and analgesic activity of isoxazolyl-2,3-dihydrospiro[benzo[f]isoindole-1,3'-indoline]-2',4,9-triones” (2013).
